# Source: ChEMBL document CHEMBL5385915 (J Med Chem, 2024)
# Tested on: Mycobacterium tuberculosis
# Assay: Antitubercular activity against multidrug-resistant Mycobacterium tuberculosis 08/00483E assessed as inhibition of bacterial growth measured for 7 days by REMA analysis
# Type: functional
# Details: 168 h, time 7 day
# Outline: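 REMA: 2-fold dilutions in CMM MOD2 medium, wells inoculated at 1×10^6 CFU/mL, 7 days at 37 °C with 200 rpm agitation; resazurin (0.02% w/v in PBS pH 7.4, 5% Tween 80) then 6 h at room temperature; OD570 vs vehicle; MIC99 by modified Gompertz function; three biological replicates.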
structure (smiles),measurement,value
FC(F)(F)c1cc([C@H]2C[C@@H](CN3CCCC3)N2Cc2ccccc2Br)cc(C(F)(F)F)c1 (racemic),MIC99,16.8 µM
